From ChEMBL document CHEMBL1128682, “Design and synthesis of new naphthalenic derivatives as ligands for 2-[125I]iodomelatonin binding sites” (J Med Chem, 1995) come the findings set out here.

The target of the first test is T1, Melatonin receptor (Gallus gallus, UniProt P49288+P51050+P49285). The test can be described thus: Effect of compound on Melatonin receptor in chicken brain in the presence of GTP-gamma-S.
Regarding `CCC(=O)NCCc1c(OC)ccc2ccccc12`, the Ki (commonly a dissociation constant, usually derived from enzyme kinetics or from competition with a known ligand) turned out to be 2.86 nM.

The next test addresses T1, Melatonin receptor. The test can be described thus: Effect of compound on Melatonin receptor in chicken brain in the presence of MnCl2.
On to `CCC(=O)NCCc1c(OC)ccc2ccccc12`, for which the Ki was 0.297 nM.

Another test deals with T1, Melatonin receptor. The experiment in a line: Competitive binding by the displacement of 2-[125I]- Iodomelatonin binding from melatonin receptors in chicken brain membranes. Type of test: cell membranes, Membrane. In short, it runs like this:
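Whole chicken brain (Redbro, 4 months) homogenized in ice-cold 50 mM Tris-HCl pH 7.4, washed twice by centrifugation, and resuspended at 5 mg protein/mL. Filtration through PEI-soaked glass fiber filters, then gamma counting. Nonspecific binding defined with 10 μM 2-iodomelatonin. Triplicates. Ki from IC50 by Cheng-Prusoff; one or two determinations.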
For `COc1ccc(OC)c(CCNC(C)=O)c1`, the Ki amounted to 69.9 nM.
`COc1ccccc1CCNC(C)=O` showed a Ki of 213 nM.
Molecule `CCCCC(=O)NCCc1cc(OC)ccc1OC` gave a Ki of over 1000 nM.
On the same count and under the same terms, the value for `COc1cccc(CCNC(C)=O)c1` was 253 nM; that for `CCc1ccc(OC)c(CCNC(C)=O)c1` was 217 nM.
With `COc1ccc2ccc(OC)c(CCNC(=O)C(F)(F)F)c2c1`, the Ki is given as 0.4 nM.
On the same count and under the same terms, the value for `CC(=O)NCCc1cccc(F)c1` was over 1000 nM; that for `COc1ccc2ccc(OC)c(CCNC(=O)C3CC3)c2c1` was 0.05 nM; that for `COc1ccc2ccc(OC)c(CCNC(C)=O)c2c1` was 0.1 nM.
On the same count and under the same terms, the value for `CC(=O)NCCc1ccccc1Cl` was over 1000 nM.
Same read-out and setting: as for `COc1ccc(CCNC(C)=O)cc1`, the figure is over 1000 nM.
The molecule `COc1ccc2ccccc2c1CCNC(=O)C1CC1` returned a Ki of 19.4 nM.
`CCC(=O)NCCc1cc(OC)ccc1OC` returned a Ki of 17.5 nM.
The same measure, in the same setting: the value for `COc1ccc2ccccc2c1CCNC(=O)C(F)(F)F` was 0.54 nM.
With `CCC(=O)NCCc1c(OC)ccc2ccccc12`, the Ki came to 0.68 nM.
As to `CC(=O)NCCc1cccc(Cl)c1`, the Ki is reported as over 1000 nM.
The same measure, in the same setting: as for `CCCCC(=O)NCCc1c(OC)ccc2ccccc12`, the figure is 237 nM; as for `COc1ccc2ccccc2c1CCNC(C)=O`, 2.68 nM; as for `COc1ccc2ccccc2c1CC(C)NC(C)=O` (stereo not given), 421 nM.
Still for that read-out and setting: as for `COc1ccc(C)cc1CCNC(C)=O`, the figure is 192 nM; as for `COc1ccc(Br)cc1CCNC(C)=O`, 42 nM; as for `COc1ccc2ccccc2c1CC(C)NC(=O)C(F)(F)F` (stereo not given), over 1000 nM.
Same read-out and setting: the value for `CCC(=O)NCCc1cc(Br)ccc1OC` was 8 nM.
For the molecule `CC(=O)NCCc1cccc2ccccc12`, the Ki turned out to be 321 nM.
Still for that read-out and setting: as for `CCCC(=O)NCCc1c(OC)ccc2ccccc12`, the figure is 1.37 nM.
Still for that read-out and setting: the value for `CCC(=O)NCCc1c(OC)ccc2ccc(OC)cc12` was 0.07 nM.
The same measure, in the same setting: the value for `COc1ccc(OC)c(CCNC(=O)C2CC2)c1` was 386 nM; that for `CC(=O)NCCc1ccc(Cl)cc1` was over 1000 nM.
